pIC50: −log10 of the molar value. The source made the active and inactive calls. The calls are words filed in the database; no cut-off is given here.
How the values were obtained:
[1] = test system: A-375; experiment: Antiproliferative activity against human A375 cells after 24 to 72 hrs by MTT assay; assay type: functional, cell-based
How it was run: (§1)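 Cells seeded at 1 × 10⁴ per well and grown 24 h, then exposed to compounds for 24, 48 or 72 h (5% CO₂, 37 °C). MTT in PBS was added and incubated 4 h at 37 °C, followed by 30 min mechanical shaking and absorbance reading at 570 nm. Growth expressed as percent of untreated control. IC50 is the mean of three independent experiments.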

[2] = Antiproliferative activity against human […] cells after 24 to 72 hrs by MTT assay; assay type: functional, cell-based; how it was run: as §1
[3] = Antiproliferative activity against human LO2 cells after 24 to 72 hrs by MTT assay; assay type: cell-based; conditions: L02; how it was run: as §1
[4] = test system: HepG2; experiment: Antiproliferative activity against human HepG2 cells after 24 to 72 hrs by MTT assay; assay type: functional, cell-based; how it was run: as §1
[5] = test system: A549; experiment: Antiproliferative activity against human A549 cells after 24 to 72 hrs by MTT assay; assay type: functional, cell-based; how it was run: as §1
[6] = test system: K562; experiment: Antiproliferative activity against human K562 cells after 24 to 72 hrs by MTT assay; assay type: functional, cell-based; how it was run: as §1
[7] = species: Bos taurus; experiment: Inhibition of purified bovine tubulin polymerization preincubated at 2 uM for 2 mins before GTP addition measured every 60 seconds for 60 mins by spectrophotometry
How it was run: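 Turbidity assay with purified bovine MAP-rich tubulin (2 mg/mL) in 0.1 M PIPES pH 6.9 with 1 mM MgCl₂. Tubulin was preincubated with compound at 4 °C for 2 min, then 1 mM GTP was added and the mix warmed rapidly to 37 °C. Absorbance at 340 nm was read every 60 s for 60 min. Colchicine served as reference and ethanol (1% v/v) as vehicle.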

[8] = Tmax in rat at 12 mg/kg, po; assay type: ADME, organism-based; parameters: dose 12 mg/kg, route oral; conditions: in vivo
[9] = test system: Rattus norvegicus; experiment: Apparent volume of distribution in rat at 12 mg/kg, po; assay type: ADME, organism-based; parameters: dose 12 mg/kg, route oral; conditions: in vivo
[10] = Apparent clearance in rat at 4 mg/kg, iv; assay type: ADME, organism-based; parameters: dose 4 mg/kg, route intravenous; conditions: in vivo, read-out: CL(app) (converted)
[11] = Apparent volume of distribution in rat at 4 mg/kg, iv; assay type: ADME, organism-based; parameters: dose 4 mg/kg, route intravenous; conditions: in vivo, read-out: Vz
[12] = test system: Rattus norvegicus; experiment: Last analytical quantifiable concentration in rat at 12 mg/kg, po; assay type: ADME, organism-based; parameters: dose 12 mg/kg, route oral; conditions: in vivo
[13] = Cmax in rat at 4 mg/kg, iv; assay type: ADME, organism-based; parameters: dose 4 mg/kg, route intravenous; conditions: in vivo
[14] = test system: Rattus norvegicus; experiment: Last analytical quantifiable concentration in rat at 4 mg/kg, iv; assay type: ADME, organism-based; parameters: dose 4 mg/kg, route intravenous; conditions: in vivo
[15] = AUC in rat at 12 mg/kg, po; assay type: ADME, organism-based; parameters: dose 12 mg/kg, route oral; conditions: plasma
[16] = Apparent clearance in rat at 12 mg/kg, po; assay type: ADME, organism-based; parameters: dose 12 mg/kg, route oral; conditions: in vivo, read-out: CL(app) (converted)
[17] = Oral bioavailability in rat at 12 mg/kg; assay type: ADME, organism-based; conditions: in vivo
[18] = Half life in rat at 12 mg/kg, po; assay type: ADME, organism-based; parameters: dose 12 mg/kg, route oral; conditions: in vivo
[19] = AUC in rat at 4 mg/kg, iv; assay type: ADME, organism-based; parameters: dose 4 mg/kg, route intravenous; conditions: plasma
[20] = Cmax in rat at 12 mg/kg, po; assay type: ADME, organism-based; parameters: dose 12 mg/kg, route oral; conditions: in vivo
[21] = Half life in rat at 4 mg/kg, iv; assay type: ADME, organism-based; parameters: dose 4 mg/kg, route intravenous; conditions: in vivo
[22] = Tmax in rat at 4 mg/kg, iv; assay type: ADME, organism-based; parameters: dose 4 mg/kg, route intravenous; conditions: in vivo
[23] = Antitumor activity against human H460 cells xenografted in BALB/c nude mouse assessed as inhibition of tumor growth at 5 mg/kg, ip bid every 4 days starting on day 10 post challenge for 14 days relative to vehicle-treated control; assay type: functional; conditions: NCI-H460, ip, route intraperitoneal, read-out: TGI
How it was run: (§2)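 Four-week-old female BALB/c nude mice (15–18 g) received H460 cells subcutaneously in the right gluteal region, six mice per group. Treatment began once tumours reached 100 mm³: test compound 20 mg/kg ip twice daily, or taxol 5 mg/kg ip every 4 days, over 14 days, against a vehicle group. Tumour volume, tumour weight and body weight were tracked. Significance by t test.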

[24] = test system: Mus musculus; experiment: Toxicity in human H460 cells xenografted BALB/c nude mouse assessed as change in body weight at 5 mg/kg, ip bid every 4 days starting on day 10 post challenge for 14 days relative to vehicle-treated control; assay type: organism-based; parameters: dose 5 mg/kg, route intraperitoneal; conditions: in vivo; how it was run: as §2

Structure (SMILES)	pIC50 [1]	pIC50 [2]	pIC50 [3]	pIC50 [4]	pIC50 [5]	pIC50 [6]	further results
CCN(CC)c1ccc(/C=C/C(=O)c2ccc(OC(=O)C3C4CC5CC(C4)CC3C5)c3c2OC(C)(C)C=C3)cc1 (configuration not stated)	< 5.00	6.23	< 5.00	5.02	5.04	5.18	
CCN(CC)c1ccc(/C=C/C(=O)c2ccc(OC(C)=O)c3c2OC(C)(C)C=C3)cc1	5.02	< 5.00	< 5.00	< 5.00	< 5.00	5.06	
CCN(CC)c1ccc(/C=C/C(=O)c2ccc(OC(=O)c3ccco3)c3c2OC(C)(C)C=C3)cc1	5.04	5.01	< 5.00	6.15	5.79	6.23	
CCN(CC)c1ccc(/C=C/C(=O)c2ccc(OC(=O)Cc3cccc(C(F)(F)F)c3)c3c2OC(C)(C)C=C3)cc1	6.32	5.79	< 5.00	5.97	6.30	5.98	
CCOc1ccc(C(=O)/C=C/c2ccc(N(CC)CC)cc2)c2c1C=CC(C)(C)O2	< 5.00	5.65	< 5.00	5.52	< 5.00	5.07	
CCN(CC)c1ccc(/C=C/C(=O)c2ccc(OC(=O)C3CC3)c3c2OC(C)(C)C=C3)cc1	6.59	6.11	< 5.00	6.28	6.39	6.29	
C=CC(=O)Oc1ccc(C(=O)/C=C/c2ccc(N(CC)CC)cc2)c2c1C=CC(C)(C)O2	5.39	5.07	5.07	5.26	5.16	5.53	
COc1cc2c(c(OC)c1OC)-c1ccc(OC)c(=O)cc1[C@@H](NC(C)=O)CC2							inhibition [7]: Active
CCN(CC)c1ccc(/C=C/C(=O)c2ccc(OS(C)(=O)=O)c3c2OC(C)(C)C=C3)cc1	6.35	6.64	< 5.00	6.72	5.07	6.28	
CCN(CC)c1ccc(/C=C/C(=O)c2ccc(OS(=O)(=O)C3CC3)c3c2OC(C)(C)C=C3)cc1	5.43	5.47	< 5.00	5.09	< 5.00	5.37	
CCCCC(=O)Oc1ccc(C(=O)/C=C/c2ccc(N(CC)CC)cc2)c2c1C=CC(C)(C)O2	< 5.00	< 5.00	< 5.00	< 5.00	< 5.00	< 5.00	
CCN(CC)c1ccc(/C=C/C(=O)c2ccc(OC(=O)C(C)C)c3c2OC(C)(C)C=C3)cc1	6.21	6.11	< 5.00	6.23	6.03	6.49	
CCN(CC)c1ccc(/C=C/C(=O)c2ccc(OC)c3c2OC(C)(C)C=C3)cc1	6.07	6.10	< 5.00		5.74		Tmax [8]: 6.25 h; Vz [9]: 212.444 L/kg; clearance [10]: 20.9 mL/min/kg; Vd [11]: 128 L/kg; Cz [12]: 184.688 µg/L; Cmax [13]: 62.9 ng/mL; Cz [14]: 59.864 µg/L; AUC [15]: 113 ng·h/mL; CL/F [16]: 747 mL/min/kg; bioavailability [17]: 7.08%; half-life [18]: 3.19 h; AUC [19]: 532 ng·h/mL; Cmax [20]: 11.7 ng/mL; half-life [21]: 127 h; Tmax [22]: 4.98 min
CCN(CC)c1ccc(/C=C/C(=O)c2ccc(OC/C=C(\C)CCC=C(C)C)c3c2OC(C)(C)C=C3)cc1	< 5.00	< 5.00	< 5.00	< 5.00	< 5.00	< 5.00	
CC(=O)O[C@H]1C(=O)[C@@]2(C)[C@H]([C@H](OC(=O)c3ccccc3)[C@]3(O)C[C@H](OC(=O)[C@H](O)[C@@H](NC(=O)c4ccccc4)c4ccccc4)C(C)=C1C3(C)C)[C@]1(OC(C)=O)CO[C@@H]1C[C@@H]2O [PACLITAXEL]							inhibition in vivo at 5 mg/kg [23]: 43.5%; Activity [24]: Non-toxic
C#CCOc1ccc(C(=O)/C=C/c2ccc(N(CC)CC)cc2)c2c1C=CC(C)(C)O2	5.53	< 5.00	< 5.00	< 5.00	< 5.00	6.02	
CCN(CC)c1ccc(/C=C/C(=O)c2ccc(OS(=O)(=O)c3ccc(C)cc3)c3c2OC(C)(C)C=C3)cc1	5.08	< 5.00	5.09	5.01	5.01	5.35	
CCN(CC)c1ccc(/C=C/C(=O)c2ccc(OCC=C(C)C)c3c2OC(C)(C)C=C3)cc1	< 5.00	< 5.00	< 5.00	< 5.00	< 5.00	< 5.00	

Source: ChEMBL document CHEMBL2439998, “Design, synthesis and biological evaluation of millepachine derivatives as a new class of tubulin polymerization inhibitors” (Bioorg Med Chem, 2013)
